Data reported in ChEMBL document CHEMBL1137900, “Quinazolinone fungal efflux pump inhibitors. Part 2: In vitro structure-activity relationships of (N-methyl-piperazinyl)-containing derivatives” (Bioorg Med Chem Lett, 2004).
≈ marks a conversion by molar mass, not a printed value.

How the values were obtained:
Candida albicans [1] = experiment: In vitro minimum potentiation concentration to achieve an 8-fold reduction in fluconazole MIC against Candida albicans strain YEM15 (overexpressing both CDR1 and CDR2); assay type: functional
Outline: (§1)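 Checkerboard assay in RPMI 1640 following the NCCLS M27-A broth dilution method. Fluconazole MIC was measured with and without varying concentrations of efflux pump inhibitor. MPC8 is the lowest inhibitor concentration giving an 8-fold reduction in fluconazole MIC. Some analogues were tested only in an abbreviated format: inhibitor concentration varied at fixed fluconazole of 1/8 and 1/32 MIC.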

Nakaseomyces glabratus [2] = experiment: In vitro minimum potentiation concentration to achieve an 8-fold reduction in fluconazole MIC against Candida glabrata strain YEM19 (overexpressing both CgDR1 and CgDR2); assay type: functional; outline: as §1
Candida albicans [3] = experiment: In vitro concentration to inhibit Candida albicans CDR1 transporter gene over-expressed in Saccharomyces cerevisiae strain YEM172; assay type: functional, organism-based
Outline: (§2)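 Yeast strains over-expressing single pumps, inoculum 10^4 cells, incubated at 30 °C in YPD. Inhibitor concentration was varied against one fixed fluconazole concentration. That concentration was the geometric mean of the test strain's fluconazole MIC and that of the parent pump-deleted strain; for YEM172 it was 8 µg/ml.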

Candida albicans [4] = experiment: In vitro concentration to inhibit Candida albicans CDR2 transporter gene over-expressed in Saccharomyces cerevisiae strain YEM171; assay type: functional, organism-based; outline: as §2
Nakaseomyces glabratus [5] = experiment: In vitro concentration to inhibit Candida glabrata CgCDR1 transporter gene over-expressed in Saccharomyces cerevisiae strain Y170; assay type: functional, organism-based; outline: as §2
Nakaseomyces glabratus [6] = experiment: In vitro concentration to inhibit Candida glabrata CgCDR2 transporter gene over-expressed in Saccharomyces cerevisiae strain Y218; assay type: functional, organism-based; outline: as §2
Candida albicans [7] = experiment: In vitro minimum inhibitory concentration against Candida albicans; assay type: functional
Outline: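 C. albicans YEM15 (over-expresses CDR1 and CDR2) tested by broth dilution in RPMI 1640 following NCCLS reference method M27-A. The compound was tested alone, without fluconazole, across a range of concentrations, and the MIC was read as intrinsic antifungal activity.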

Saccharomyces cerevisiae [8] = experiment: In vitro concentration required to inhibit 80% growth of Saccharomyces cerevisiae strain YEM139 (PDR5 deleted) after 48 h; assay type: functional
Candida albicans [9] = experiment: In vitro concentration required against Candida albicans strain YEM 15; assay type: functional
Saccharomyces cerevisiae [10] = experiment: In vitro concentration required to inhibit 80% growth of Saccharomyces cerevisiae strain Y170 (CgCDR1 over-expressed) after 48 h; assay type: functional
Saccharomyces cerevisiae [11] = experiment: In vitro concentration required to inhibit 80% growth of Saccharomyces cerevisiae strain Y218 (CgCDR2 over-expressed) after 48 h; assay type: functional
Saccharomyces cerevisiae [12] = experiment: In vitro concentration required to inhibit 80% growth of Saccharomyces cerevisiae strain YEM171 (CDR2 over-expressed) after 48 h; assay type: functional
Saccharomyces cerevisiae [13] = experiment: In vitro concentration required to inhibit 80% growth of Saccharomyces cerevisiae strain YEM172 (CDR1 over-expressed) after 48 h; assay type: functional

| SMILES | MPC8 (Candida albicans [1]) | MPC8 (Nakaseomyces glabratus [2]) | also measured |
| --- | --- | --- | --- |
| COc1ccc(NC(=O)N(c2ccc(OC)cc2OC)C(C)c2nc3ccccc3c(=O)n2N2CCN(C)CC2)cc1 (configuration not stated) | 16 µg/mL | 2 µg/mL |  |
| CC(c1nc2ccccc2c(=O)n1N1CCN(C)CC1)N(C(=O)Nc1ccc(F)cc1)c1ccccc1 (configuration not stated) | >32 µg/mL | >32 µg/mL |  |
| COc1ccc(N(C(=O)Nc2ccc(F)cc2)C(C)c2nc3ccc(O)cc3c(=O)n2N2CCN(C)CC2)c(OC)c1 (configuration not stated) | 16 µg/mL | 1 µg/mL |  |
| COc1ccc(N(C(=O)Nc2ccc(F)cc2)C(C)c2nc3ccccc3c(=O)n2N2CCN(C)CC2)cc1 (configuration not stated) | 8 µg/mL | 32 µg/mL |  |
| COc1ccc(N(C(=O)NC(C)C)C(C)c2nc3ccccc3c(=O)n2N2CCN(C)CC2)c(OC)c1 (configuration not stated) | >32 µg/mL | >32 µg/mL |  |
| COc1ccc(N(C(=O)Nc2ccc(C)cc2)C(C)c2nc3ccccc3c(=O)n2N2CCN(C)CC2)c(OC)c1 (configuration not stated) | 16 µg/mL | 4 µg/mL |  |
| COc1ccc(N(C(=O)Nc2ccc(F)cc2)C(C)c2nc3ccccc3c(=O)n2N2CCN(C)CC2)c(OC)c1 (configuration not stated) | 4 µg/mL | 4 µg/mL |  |
| COc1cccc(N(C(=O)Nc2ccc(F)cc2)C(C)c2nc3ccccc3c(=O)n2N2CCN(C)CC2)c1 (configuration not stated) | 16 µg/mL | >32 µg/mL |  |
| COc1ccc(N(C(=O)NS(=O)(=O)c2ccc(Cl)cc2)C(C)c2nc3ccccc3c(=O)n2N2CCN(C)CC2)c(OC)c1 (configuration not stated) | >32 µg/mL | >32 µg/mL |  |
| COc1ccc(N(C(=O)Nc2ccc(F)cc2)C(C)c2nc3c(OC)cccc3c(=O)n2N2CCN(C)CC2)c(OC)c1 (configuration not stated) | 8 µg/mL | 8 µg/mL |  |
| COc1ccccc1N(C(=O)Nc1ccc(F)cc1)C(C)c1nc2ccccc2c(=O)n1N1CCN(C)CC1 (configuration not stated) | >32 µg/mL | >32 µg/mL |  |
| CC(c1nc2ccccc2c(=O)n1N1CCN(C)CC1)N(C(=O)Nc1ccc(F)cc1)c1ccc(F)cc1F (configuration not stated) | 8 µg/mL | 32 µg/mL |  |
| COc1ccc(N(C(=O)Nc2ccc(F)cc2)C(C)c2nc3cc(Cl)ccc3c(=O)n2N2CCN(C)CC2)c(OC)c1 (configuration not stated) | 0.12 µg/mL | 0.5 µg/mL |  |
| COc1ccc(N(C(=O)Nc2cccc(C#N)c2)C(C)c2nc3ccccc3c(=O)n2N2CCN(C)CC2)c(OC)c1 (configuration not stated) | 32 µg/mL | 32 µg/mL |  |
| COc1ccc(N(C(=O)Nc2ccccc2)C(C)c2nc3ccccc3c(=O)n2N2CCN(C)CC2)c(OC)c1 (configuration not stated) | 16 µg/mL | 16 µg/mL |  |
| COc1ccc(N(C(=O)Nc2nc3ccccc3s2)C(C)c2nc3ccccc3c(=O)n2N2CCN(C)CC2)c(OC)c1 (configuration not stated) | 2 µg/mL | 16 µg/mL |  |
| Cc1ccc(N(C(=O)Nc2ccc(F)cc2)C(C)c2nc3ccccc3c(=O)n2N2CCN(C)CC2)c(C)c1 (configuration not stated) | 8 µg/mL | >32 µg/mL |  |
| COc1ccc(N(C(=O)Nc2ccc(F)cc2)C(C)c2nc3ccc(Cl)cc3c(=O)n2N2CCN(C)CC2)c(OC)c1 (configuration not stated) | 0.25 µg/mL | 2 µg/mL |  |
| COc1cc(N(C(=O)Nc2ccc(F)cc2)C(C)c2nc3ccccc3c(=O)n2N2CCN(C)CC2)cc(OC)c1OC (configuration not stated) | 8 µg/mL | >32 µg/mL |  |
| COc1ccc(N(C(=O)Nc2ccc(F)cc2)C(C)c2nc3cc(F)ccc3c(=O)n2N2CCN(C)CC2)c(OC)c1 (configuration not stated) | 0.5 µg/mL | 1 µg/mL |  |
| COc1cc(OC)c(N(C(=O)Nc2ccc(F)cc2)C(C)c2nc3ccccc3c(=O)n2N2CCN(C)CC2)c(OC)c1 (configuration not stated) | >32 µg/mL | >32 µg/mL |  |

| SMILES | MPC8 (Candida albicans [1]) | MPC8 (Nakaseomyces glabratus [2]) | also measured |
| --- | --- | --- | --- |
| COc1ccc(N(C(=O)Nc2ccc(F)cc2)C(C)c2nc3cccc(F)c3c(=O)n2N2CCN(C)CC2)c(OC)c1 (configuration not stated) | 8 µg/mL | 8 µg/mL |  |
| CCC(=O)Oc1ccc2nc(C(C)N(C(=O)Nc3ccc(F)cc3)c3ccc(OC)cc3OC)n(N3CCN(C)CC3)c(=O)c2c1 (configuration not stated) | 4 µg/mL | 4 µg/mL |  |
| COc1ccc(N(C(=O)Nc2ccc(F)cc2)C(C)c2nc3ccc(C)cc3c(=O)n2N2CCN(C)CC2)c(OC)c1 (configuration not stated) | 0.5 µg/mL | 4 µg/mL |  |
| COc1ccc(N(C(C)c2nc3ccccc3c(=O)n2N2CCN(C)CC2)S(=O)(=O)c2ccc(Cl)cc2)c(OC)c1 (configuration not stated) | 32 µg/mL | >32 µg/mL |  |
| COc1ccc(N(C(=O)Nc2ccc(F)cc2)[C@@H](C)c2nc3cc(F)ccc3c(=O)n2N2CCN(C)CC2)c(OC)c1 | 0.25 µg/mL | 0.5 µg/mL | IC50 (Candida albicans [3]): 0.5 µg/mL (≈ 0.864 µM); IC50 (Candida albicans [4]): 16 µg/mL (≈ 27.7 µM); IC50 (Nakaseomyces glabratus [5]): 2 µg/mL (≈ 3.46 µM); IC50 (Nakaseomyces glabratus [6]): 32 µg/mL (≈ 55.3 µM) |
| COc1ccc(N(C(=O)c2ccc(Cl)cc2)C(C)c2nc3ccccc3c(=O)n2N2CCN(C)CC2)c(OC)c1 (configuration not stated) | 4 µg/mL | >32 µg/mL |  |
| CC(c1nc2ccccc2c(=O)n1N1CCN(C)CC1)N(C(=O)Nc1ccc(F)cc1)c1ccc(OCC2CC2)cc1OCC1CC1 (configuration not stated) | 4 µg/mL | 2 µg/mL | MIC (Candida albicans [7]): 32 µg/mL (≈ 49.9 µM) |
| COc1ccc(N(C(=O)c2ccccc2Cl)C(C)c2nc3ccccc3c(=O)n2N2CCN(C)CC2)c(OC)c1 (configuration not stated) | 4 µg/mL | >32 µg/mL |  |
| CC(c1nc2ccccc2c(=O)n1N1CCN(C)CC1)N(C)C(=O)Nc1ccc(F)cc1 (configuration not stated) | >32 µg/mL | >32 µg/mL |  |
| COc1ccc(N(C(=O)Nc2ccc(F)cc2)C(C)c2nc3cc(F)c(F)cc3c(=O)n2N2CCN(C)CC2)c(OC)c1 (configuration not stated) | 0.12 µg/mL | 0.5 µg/mL |  |
| COc1ccc(N(C(=O)Nc2ccc(Cl)cc2)C(C)c2nc3ccccc3c(=O)n2N2CCN(C)CC2)c(OC)c1 (configuration not stated) | 2 µg/mL | 1 µg/mL |  |
| COc1ccc(NC(C)c2nc3ccccc3c(=O)n2N2CCN(C)CC2)c(OC)c1 (configuration not stated) | >32 µg/mL | >32 µg/mL |  |
| COc1ccc(N(C(=O)Nc2ccc(F)cc2)C(C)c2nc3ccccc3c(=O)n2N2CCN(C)CC2)cc1OC (configuration not stated) | >32 µg/mL | >32 µg/mL |  |
| OC(Cn1cncn1)(Cn1cncn1)c1ccc(F)cc1F [FLUCONAZOLE] |  |  | MIC (Saccharomyces cerevisiae [8]): 0.5 µg/mL (≈ 1.63 µM); MIC (Candida albicans [9]): 128 µg/mL (≈ 418 µM); MIC (Saccharomyces cerevisiae [10]): 128 µg/mL (≈ 418 µM); MIC (Saccharomyces cerevisiae [11]): 2 µg/mL (≈ 6.53 µM); MIC (Saccharomyces cerevisiae [12]): 8 µg/mL (≈ 26.1 µM); MIC (Saccharomyces cerevisiae [13]): 128 µg/mL (≈ 418 µM) |
| COc1ccc(N(C(=O)Nc2cccc(Cl)c2)C(C)c2nc3ccccc3c(=O)n2N2CCN(C)CC2)c(OC)c1 (configuration not stated) | 1 µg/mL | 4 µg/mL |  |
| COc1ccc(N(C(=O)Nc2ccc(F)cc2)C(C)c2nc3ccc(OC)cc3c(=O)n2N2CCN(C)CC2)c(OC)c1 (configuration not stated) | 0.5 µg/mL | 2 µg/mL |  |
| COc1ccc(N(C(=O)Nc2ccc(F)cc2)C(C)c2nc3ccc(OCC(N)=O)cc3c(=O)n2N2CCN(C)CC2)c(OC)c1 (configuration not stated) | >32 µg/mL | >32 µg/mL |  |
| COc1ccc(N(C(=O)Nc2ccc(F)cc2)[C@H](C)c2nc3cc(F)ccc3c(=O)n2N2CCN(C)CC2)c(OC)c1 | >32 µg/mL | >32 µg/mL | IC50 (Candida albicans [3]): > 32 µg/mL; IC50 (Candida albicans [4]): > 32 µg/mL; IC50 (Nakaseomyces glabratus [5]): > 32 µg/mL; IC50 (Nakaseomyces glabratus [6]): > 32 µg/mL |
| COc1ccc(N(C(=O)Nc2ccc(F)cc2)C(C)c2nc3ccc(F)cc3c(=O)n2N2CCN(C)CC2)c(OC)c1 (configuration not stated) | 1 µg/mL | 2 µg/mL |  |
| COc1ccc(N(C(=O)Nc2ccccc2Cl)C(C)c2nc3ccccc3c(=O)n2N2CCN(C)CC2)c(OC)c1 (configuration not stated) | >32 µg/mL | >32 µg/mL |  |
| COc1ccc(N(C(=O)Oc2ccc(Cl)cc2)C(C)c2nc3ccccc3c(=O)n2N2CCN(C)CC2)c(OC)c1 (configuration not stated) | 32 µg/mL | 32 µg/mL |  |
